# Published values collected from several papers.
# Target: Ephrin type-A receptor 3 (EPHA3, Homo sapiens, UniProt P29320)
# One construct used (P29320 21-983): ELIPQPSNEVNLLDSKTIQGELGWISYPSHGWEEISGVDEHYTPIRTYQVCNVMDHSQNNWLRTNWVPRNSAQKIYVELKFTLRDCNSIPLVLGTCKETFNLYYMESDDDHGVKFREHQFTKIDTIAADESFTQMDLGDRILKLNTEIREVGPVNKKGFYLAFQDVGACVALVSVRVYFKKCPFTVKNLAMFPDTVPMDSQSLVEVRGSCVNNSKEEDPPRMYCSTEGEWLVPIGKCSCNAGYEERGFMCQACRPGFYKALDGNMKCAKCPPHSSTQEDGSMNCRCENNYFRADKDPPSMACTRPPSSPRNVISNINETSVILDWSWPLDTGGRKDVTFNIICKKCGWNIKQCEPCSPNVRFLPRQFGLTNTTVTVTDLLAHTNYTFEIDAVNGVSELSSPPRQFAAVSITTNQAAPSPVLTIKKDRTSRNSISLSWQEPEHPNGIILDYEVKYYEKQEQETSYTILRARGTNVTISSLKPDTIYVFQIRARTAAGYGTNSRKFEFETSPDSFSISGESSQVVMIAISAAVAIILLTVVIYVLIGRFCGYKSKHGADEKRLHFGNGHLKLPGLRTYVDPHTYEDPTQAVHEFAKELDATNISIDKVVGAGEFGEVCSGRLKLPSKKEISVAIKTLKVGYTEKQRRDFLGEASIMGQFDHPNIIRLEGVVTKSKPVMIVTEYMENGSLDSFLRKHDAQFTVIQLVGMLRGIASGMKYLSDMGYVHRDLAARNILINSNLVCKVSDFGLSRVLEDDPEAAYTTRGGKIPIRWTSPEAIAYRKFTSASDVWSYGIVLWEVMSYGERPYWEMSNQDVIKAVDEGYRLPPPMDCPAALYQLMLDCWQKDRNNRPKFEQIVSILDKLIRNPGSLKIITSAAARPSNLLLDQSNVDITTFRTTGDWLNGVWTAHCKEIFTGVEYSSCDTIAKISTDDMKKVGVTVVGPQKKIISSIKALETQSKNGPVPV
SMILES,effect on,action,method,concentration,endpoint,result
CN(C)C1CCN(CC#Cc2nn(C3CCCC3)c3nc(NCc4ccccc4)ncc23)C1 (stereo not drawn),enzyme activity,inhibitor,FRET,1 µM,inhibition,-9%
CCCS(=O)(=O)Nc1ccc(F)c(C(=O)c2c[nH]c3ncc(-c4ccc(Cl)cc4)cc23)c1F,enzyme activity,inhibitor,,1 µM,inhibition,< 10%
O=C(NC[C@@H]1[C@H]2CN(C(=O)OCc3cc(C(F)(F)F)cc(C(F)(F)F)c3)C[C@@H]12)c1ccc2[nH]nnc2c1,cell-free assay,,competition with immobilised ligand,1 µM,remaining binding,100%
C#Cc1cccc(Nc2ncnc3cc(OCCOC)c(OCCOC)cc23)c1,cell-free assay,,,0.5 µM,remaining signal,93.2%
CNC(=O)c1cc(Oc2ccc(NC(=O)Nc3ccc(Cl)c(C(F)(F)F)c3)cc2)ccn1,enzyme activity,inhibitor,,0.3 µM,inhibition,11%
CCCOc1ccc(OC)c(F)c1C(=O)c1ccc(C(=O)N[C@@H]2CNC[C@H]2NC(=O)c2ccc3[nH]ncc3c2)cc1,enzyme activity,inhibitor,,10 µM,remaining activity,61%
COc1cccc(CNC(=O)c2nc3scc(COCc4ccc(C(=O)O)cc4)c3c(=O)[nH]2)c1,cell-free assay,,competition with immobilised ligand,1 µM,remaining binding,91.3%
O=C(Nc1cnn(-c2csc(C(=O)NC3COC3)c2)c1)Nc1c(F)cccc1Cl,enzyme activity,inhibitor,,5 µM,remaining activity,96.1%
Cc1ccc(Nc2nccc(N(C)c3ccc4c(C)n(C)nc4c3)n2)cc1S(N)(=O)=O,enzyme activity,inhibitor,,0.3 µM,inhibition,2%
CCN(CC)CCNC(=O)c1c(C)[nH]c(/C=C2\C(=O)Nc3ccc(F)cc32)c1C,cell-free assay,,,0.5 µM,remaining signal,84%
Cc1ccc(C(=O)NCc2ccsc2)cc1C#Cc1cn(C(C)C)c2ncnc(N)c12,enzyme activity,inhibitor,,1 µM,activity vs control,45%
N#CCCc1ccc2c(c1)-c1[nH]c3ccc([N+](=O)[O-])cc3c1CC(=O)N2,cell-free assay,,,0.5 µM,remaining signal,93.9%
COc1ccc2c(c1)O[C@@H](c1ccc(OC)c(OC)c1)C[C@H]2NC(=O)C1(c2ccc3c(c2)OC(F)(F)O3)CC1,cell-free assay,,competition with immobilised ligand,1 µM,remaining binding,91%
CC(C)(C)c1nc2c(s1)c1nc(N)ncc1c1ccc(NS(=O)(=O)c3c(F)cccc3F)c(F)c12,enzyme activity,inhibitor,radiometric,1 µM,remaining activity,92%
CNC(=O)c1cc2c(Oc3ccc(NC(=O)C4(C(=O)Nc5ccc(F)cc5)CC4)cc3)ccnc2cc1OC,enzyme activity,inhibitor,radiometric,1 µM,inhibition,95%
O=C1Nc2ccc(Cl)cc2C1=Cc1cc(Cl)c(O)c(Cl)c1,cell-free assay,,,0.5 µM,remaining signal,82.5%
CNC(=O)Nc1ccc2c(c1)CC[C@@]21OC(=O)N(CC(=O)N(Cc2ccc(F)cc2)[C@@H](C)C(F)(F)F)C1=O,cell-free assay,,competition with immobilised ligand,1 µM,remaining binding,100%
Cc1ccc(C(=O)Nc2ccc(CN3CCN(C)CC3)c(C(F)(F)F)c2)cc1C#Cc1cnc2cccnn12,cell-free assay,,,23.5 nM,remaining signal,7.3%
CO[C@@H](C)c1c(Nc2ccc([C@@H](N(C)C(=O)C3CCS(=O)(=O)CC3)C(F)(F)F)cc2)cnc2cc(Cl)nn12,cell-free assay,,competition with immobilised ligand,1 µM,remaining binding,90%
CC/C(=N\NC(=O)NCc1cccc(O)c1)c1ccc(O)c(C)c1O,enzyme activity,inhibitor,,0.1 µM,inhibition,0.6%
Cc1nc(N2CC[C@@H](O)C2)ncc1-c1cc(C(F)(F)F)cc2[nH]ncc12,cell-free assay,,competition with immobilised ligand,1 µM,remaining binding,94%
CCN(CC)c1ccc(C2=NNC(=O)CC2C)cc1[N+](=O)[O-] (stereo not drawn),enzyme activity,inhibitor,,10 µM,remaining activity,100%
CCOC(=O)c1cc2cc(-c3cc(C(=O)NCc4ccc(C(=O)O)cc4)nn3C)ccc2[nH]1,cell-free assay,,competition with immobilised ligand,0.1 µM,remaining binding,100%
Cc1ccc(NC(=O)c2ccc(C)c(C(F)(F)F)c2)cc1C#Cc1nn(C2CCC(O)CC2)c2ncnc(N)c12 (stereo not drawn),cell-free assay,,,10 µM,remaining signal,3%
